Assay results from ChEMBL document CHEMBL4680084, “New β-Lactam Derivatives Modulate Cell Adhesion and Signaling Mediated by RGD-Binding and Leukocyte Integrins” (J Med Chem, 2016).

How the values were obtained:
[1] = target: T1, Integrin alpha-IIb/beta-3 (Homo sapiens, UniProt P05106+P08514); experiment: Inhibition of fibrinogen binding to alpha2bbeta3 isolated from human HEL cells incubated for 1 hr by […] competitive solid-phase binding assay
[2] = target: T2, Integrin alpha-5/beta-1 (Homo sapiens, UniProt P05556+P08648); experiment: Inhibition of fibronectin binding to alpha5beta1 isolated from human K562 cells incubated for 1 hr by […] competitive solid-phase binding assay; assay type: tissue-based
Method in brief: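 Plates coated overnight at 4 °C in carbonate buffer pH 9.6 with fibronectin 0.5 µg/mL (αvβ3, αvβ6, α5β1), fibrinogen 10 µg/mL (αIIbβ3, αvβ5) or ICAM-1 (αLβ2). Blocked 1 h in buffer containing Ca/Mg/Mn 1 mM each and 1% BSA. Purified integrin (3–10 µg/mL) incubated with compound (10⁻⁴–10⁻¹⁰ M) 1 h at room temperature. Bound integrin detected with primary antibody then AlexaFluor488 secondary, Ex485/Em535. Duplicate, at least three repeats.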

[3] = system: SK-MEL-24; experiment: Toxicity in human SK-MEL-24 cells assessed as induction of cell necrosis and/or apoptosis incubated for 3 hrs by annexin V-PE and 7-AAD staining based by flow cytometry; conditions: sk-mel-24, 3 h
Method in brief: (§1)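 After 3 h incubation, cells resuspended in complete medium and stained with annexin V-PE/7-AAD reagent for 20 min at room temperature in the dark. Flow cytometry sorted cells into viable, early apoptotic and late apoptotic/necrotic populations.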

[4] = system: MCF7; experiment: Toxicity in human MCF7 cells assessed as induction of cell necrosis and/or apoptosis incubated for 3 hrs by annexin V-PE and 7-AAD staining based by flow cytometry; conditions: mcf7, 3 h; method in brief: as §1
[5] = system: HT-29; experiment: Toxicity in human HT-29 cells assessed as induction of cell necrosis and/or apoptosis incubated for 3 hrs by annexin V-PE and 7-AAD staining based by flow cytometry; conditions: ht-29, 3 h; method in brief: as §1
[6] = system: K562; experiment: Toxicity in human K562 cells assessed as induction of cell necrosis and/or apoptosis incubated for 3 hrs by annexin V-PE and 7-AAD staining based by flow cytometry; conditions: k562, 3 h; method in brief: as §1
[7] = system: HEL; experiment: Toxicity in human HEL cells assessed as induction of cell necrosis and/or apoptosis incubated for 3 hrs by annexin V-PE and 7-AAD staining based by flow cytometry; method in brief: as §1
[8] = target: T3, Integrin alpha-V/beta-3 (Homo sapiens, UniProt P05106+P06756); experiment: Agonist activity at alphaVbeta3 in human SK-MEL-24 cells assessed as increase in cell adhesion to fibronectin pre-incubated for 30 mins before fibronectin and further incubated for 1 hr by nitrophenyl-N-acetyl-beta-D-glucosaminide substrate based chromogenic assay
Method in brief: (§2)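 Compound or methanol vehicle pre-incubated with cells for 30 min at room temperature. Cells then plated on wells coated overnight at 4 °C with fibronectin 10 µg/mL (SK-MEL-24, K562, HT-29) or fibrinogen 10 µg/mL (MCF7, HEL). Seeding was 50,000 cells/well, or 100000 for HEL. Adhesion ran 1 h at room temperature. Wells washed with 1% BSA/PBS. Adherent cells read by hexosaminidase substrate, absorbance 405 nm. Quadruplicate, at least three repeats.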

[9] = target: T3, Integrin alpha-V/beta-3; experiment: Antagonist activity at alphaVbeta3 in human SK-MEL-24 cells assessed as reduction in cell adhesion to fibronectin pre-incubated for 30 mins before fibronectin and further incubated for 1 hr by nitrophenyl-N-acetyl-beta-D-glucosaminide substrate based chromogenic assay
Method in brief: (§3)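 Compound or methanol vehicle pre-incubated with cells for 30 min at room temperature. Cells then plated on wells coated overnight at 4 °C with fibronectin 10 µg/mL (SK-MEL-24, K562, HT-29) or fibrinogen 10 µg/mL (MCF7, HEL). Seeding was 50,000 cells/well, or 100000 for HEL. Adhesion ran 1 h at room temperature. Wells washed with 1% BSA/PBS. Quadruplicate, at least three repeats.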

[10] = target: T4, Integrin alpha-V/beta-5 (Homo sapiens, UniProt P06756+P18084); experiment: Agonist activity at alphaVbeta5 in human MCF7 cells assessed as increase in cell adhesion to fibrinogen pre-incubated for 30 mins before fibrinogen and further incubated for 1 hr by nitrophenyl-N-acetyl-beta-D-glucosaminide substrate based chromogenic assay; method in brief: as §2
[11] = target: T4, Integrin alpha-V/beta-5; experiment: Antagonist activity at alphaVbeta5 in human MCF7 cells assessed as reduction in cell adhesion to fibrinogen pre-incubated for 30 mins before fibrinogen and further incubated for 1 hr by nitrophenyl-N-acetyl-beta-D-glucosaminide substrate based chromogenic assay; method in brief: as §3
[12] = target: T5, Integrin alpha-V/beta-6 (Homo sapiens, UniProt P06756+P18564); experiment: Agonist activity at alphaVbeta6 in human HT-29 cells assessed as increase in cell adhesion to fibronectin pre-incubated for 30 mins before fibronectin and further incubated for 1 hr by nitrophenyl-N-acetyl-beta-D-glucosaminide substrate based chromogenic assay; method in brief: as §2
[13] = target: T5, Integrin alpha-V/beta-6; experiment: Antagonist activity at alphaVbeta6 in human HT-29 cells assessed as reduction in cell adhesion to fibronectin pre-incubated for 30 mins before fibronectin and further incubated for 1 hr by nitrophenyl-N-acetyl-beta-D-glucosaminide substrate based chromogenic assay; method in brief: as §3
[14] = target: T2, Integrin alpha-5/beta-1; experiment: Antagonist activity at alpha5beta1 in human K562 cells assessed as reduction in cell adhesion to fibronectin pre-incubated for 30 mins before fibronectin and further incubated for 1 hr by nitrophenyl-N-acetyl-beta-D-glucosaminide substrate based chromogenic assay; method in brief: as §2
[15] = target: T1, Integrin alpha-IIb/beta-3; experiment: Agonist activity at alpha2bbeta3 in human HEL cells assessed as increase in cell adhesion to fibrinogen pre-incubated for 30 mins before fibrinogen and further incubated for 1 hr by nitrophenyl-N-acetyl-beta-D-glucosaminide substrate based chromogenic assay; method in brief: as §3
[16] = target: T1, Integrin alpha-IIb/beta-3; experiment: Antagonist activity at alpha2bbeta3 in human HEL cells assessed as reduction in cell adhesion to fibrinogen pre-incubated for 30 mins before fibrinogen and further incubated for 1 hr by nitrophenyl-N-acetyl-beta-D-glucosaminide substrate based chromogenic assay; method in brief: as §3
[17] = target: T6, Integrin alpha-4/beta-1 (Homo sapiens, UniProt P05556+P13612); experiment: Antagonist activity at alpha4beta1 in human Jurkat E6.1 cells assessed as reduction in cell adhesion to VCAM1 pre-incubated for 30 mins before VCAM1 and further incubated for 30 mins by […]; assay type: cell-based
[18] = target: T7, Integrin alpha-L/beta-2 (LFA-1) (Homo sapiens, UniProt P05107+P20701); experiment: Agonist activity at alphaLbeta2 in human Jurkat E6.1 cells assessed as increase in cell adhesion to ICAM1 pre-incubated for 30 mins before ICAM1 and further incubated for 30 mins by […]; assay type: cell-based
Method in brief: (§4)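 Jurkat E6.1 cells labelled with CellTracker green CMFDA (12.5 µM, 30 min, 37 °C), washed, then pre-incubated 30 min at 37 °C with compound or methanol. Plated at 500,000/well on VCAM-1 (α4β1) or ICAM-1 (αLβ2) coated wells (5 µg/mL) for 30 min at 37 °C. Cells lysed in 0.5% Triton X-100; fluorescence read Ex485/Em535. Quadruplicate, at least three repeats.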

[19] = target: T7, Integrin alpha-L/beta-2 (LFA-1); experiment: Antagonist activity at alphaLbeta2 in human Jurkat E6.1 cells assessed as reduction in cell adhesion to ICAM1 pre-incubated for 30 mins before ICAM1 and further incubated for 30 mins by […]; assay type: cell-based; method in brief: as §4
[20] = target: T3, Integrin alpha-V/beta-3; experiment: Inhibition of fibronectin binding to human recombinant alphaVbeta3 expressed in HEK293 cells incubated for 1 hr by […] competitive solid-phase binding assay; assay type: cell-based
[21] = target: T4, Integrin alpha-V/beta-5; experiment: Inhibition of fibrinogen binding to alphaVbeta5 isolated form human mCf7 cells incubated for 1 hr by […] competitive solid-phase binding assay
[22] = target: T5, Integrin alpha-V/beta-6; experiment: Inhibition of fibronectin binding to alphaVbeta6 isolated form human HT-29 cells incubated for 1 hr by […] competitive solid-phase binding assay; assay type: tissue-based
[23] = target: T6, Integrin alpha-4/beta-1; experiment: Inhibition of fibronectin binding to […] isolated from human Jurkat E6.1 cells incubated for 1 hr by scintillation-proximity assay based competitive solid-phase binding assay; assay type: tissue-based
[24] = target: T6, Integrin alpha-4/beta-1; experiment: Antagonist activity at alpha4beta1 in human Jurkat E6.1 cells assessed as reduction in VCAM-1 induced ERK1/2 phosphorylation at 1 to 100 nM by Western blot analysis; assay type: cell-based; conditions: filed as antagonist, dose 1-100 nM
[25] = target: T6, Integrin alpha-4/beta-1; experiment: Antagonist activity at alpha4beta1 in human Jurkat E6.1 cells assessed as reduction in exposure of HUTS-21 epitope measured by mAb binding; assay type: cell-based; conditions: filed as antagonist
Method in brief: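 Jurkat E6.1 cells at 10⁶/mL in 1% BSA/HBSS incubated 30 min at 37 °C with compound. PE-labelled HUTS-21 mAb then added for 45 min at room temperature. Cells washed, 10,000 analysed by flow cytometry. MFI corrected to isotype control set to 0. Four independent experiments in duplicate.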

For `Nc1ccc(CNC(=O)N2C(=O)C[C@H]2C(=O)O)cc1.O=C(O)C(F)(F)F`, the IC50 [1] was > 1000 nM, the IC50 [2] was 331 nM and the Activity [3] was “Non-Toxic”. The Activity [4] was “Non-Toxic”, the Activity [5] was “Non-Toxic” and the Activity [6] was “Non-Toxic”. The Activity [7] was “Non-Toxic”, the EC50 [8] was > 5000 nM and the IC50 [9] was > 5000 nM. The EC50 [10] was > 5000 nM, the IC50 [11] was > 5000 nM and the EC50 [12] was > 5000 nM. The IC50 [13] was > 5000 nM, the IC50 [14] was 525 nM and the EC50 [15] was > 5000 nM. For the same compound, the IC50 [16] was > 5000 nM, the IC50 [17] was 8.8 nM and the EC50 [18] was > 5000 nM. The IC50 [19] was > 5000 nM, the IC50 [20] was > 1000 nM and the IC50 [21] was > 1000 nM. For the same compound, the IC50 [22] was > 1000 nM, the IC50 [23] was 7.6 nM and the Activity [24] was “Dose-dependent effect”. The Activity [25] was “Dose-dependent effect”.
